Experimental data published in ChEMBL document CHEMBL4382237, “Design, Synthesis, and Biological Evaluation of 2-Nitroimidazopyrazin-one/-es with Antitubercular and Antiparasitic Activity” (J Med Chem, 2018).
In brackets after ≈: the same amount, converted by molar mass.

What was measured:
[1] = test system: Mycobacterium tuberculosis; assay: Antibacterial activity against Mycobacterium tuberculosis H37Rv after 5 days under normoxic condition by resazurin dye-based fluorescence assay; format: functional, organism-based; details: for IC50: Mycobacterium tuberculosis, H37Rv, 120 h
Outline: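 H37Rv grown in 7H9/ADC/glycerol/Tyloxapol to mid-exponential phase, diluted to OD600 0.001 (~2 x 10^4 CFU/mL) in 7H9S with serially diluted compound. Incubated 5 days at 37 °C, then resazurin and Tween-80 added. Fluorescence (ex 530/em 590 nm) read after 24 h, normalised to no-drug and no-bacteria wells.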

Acinetobacter baumannii = assay: Antibacterial activity against Acinetobacter baumannii ATCC 19606 by broth microdilution assay; format: functional; details: ATCC 19606 = CIP 70.34 = JCM 6841
Outline: (§1)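 Broth microdilution run essentially per an earlier report. MIC taken as the lowest concentration with no visible growth. Replicates typically agreed within one 2-fold dilution. The median MIC is reported, with a range where the median fell between two tested concentrations.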

HepG2 = assay: Cytotoxicity against human HepG2 cells after 24 hrs by resazurin dye-based fluorescence assay; format: cell-based; details: hepg2, 24 h
Outline: (§2)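 HEK293 (3000/well) and HepG2 (5000/well) were grown 24 h in DMEM with 10% FBS at 37 °C, 5% CO2. Cells were then exposed 24 h to a dilution series up to 100 µM (0.5% DMSO). 5 µM resazurin was added for 2 h, read at ex 560/em 590. 1% Triton X-100 served as lysis control. CC50 was derived from the curves.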

Escherichia coli = assay: Antibacterial activity against Escherichia coli ATCC 25922 by broth microdilution assay; format: functional; outline: as §1
Pseudomonas aeruginosa = assay: Antibacterial activity against Pseudomonas aeruginosa ATCC 27853 by broth microdilution assay; format: functional; outline: as §1
[2] = test system: Mycobacterium tuberculosis; assay: Antibacterial activity against non-replicating Mycobacterium tuberculosis H37Rv after 5 days under hypoxic condition by resazurin dye-based fluorescence assay; format: functional; details: 120 h
Outline: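 Same H37Rv inoculum (OD600 0.001, ~2 x 10^4 CFU/mL) in 7H9S with serially diluted compound. Plates held 5 days at 0.1% oxygen, then resazurin plus Tween-80 added.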

Giardia intestinalis = assay: Antiparasitic activity against Giardia lamblia WB trophozoites after 24 to 48 hrs by CellTiter-Glo luminescent cell viability assay; details: Giardia duodenalis
Candida albicans = assay: Antifungal activity against Candida albicans ATCC 90028 by broth microdilution assay; format: functional; outline: as §1
Staphylococcus aureus = assay: Antibacterial activity against methicillin-resistant Staphylococcus aureus ATCC […] by broth microdilution assay; format: functional
Cryptococcus neoformans = assay: Antifungal activity against Cryptococcus neoformans H99 ATCC […] broth microdilution assay; format: functional; details: var. grubii H99 ATCC 208821; outline: as §1
Klebsiella pneumoniae = assay: Antibacterial activity against Klebsiella pneumoniae 700603 by broth microdilution assay; format: functional; outline: as §1
Entamoeba histolytica = assay: Antiparasitic activity against Entamoeba histolytica HM-1:IMSS trophozoites after 24 to 48 hrs by CellTiter-Glo luminescent cell viability assay; format: functional, organism-based
Outline: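 Axenic trophozoites were kept in TYI-S-33 with penicillin (100 U/mL) and streptomycin (100 µg/mL) and harvested in log phase. 5000 parasites per well were exposed to a final 8-point two-fold series of 0.39–50 µM, from 10 mM DMSO stocks. Plates were incubated 24–48 h at 37 °C under anaerobic conditions. ATP luminescence viability was read in triplicate. Percent inhibition is given at the highest concentration tested.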

HEK293 = assay: Cytotoxicity against HEK293 cells after 24 hrs by resazurin dye-based fluorescence assay; format: cell-based; details: human, hek293, 24 h; outline: as §2
[3] = test system: Trypanosoma brucei brucei; assay: Antiparasitic activity against bloodstream form of Trypanosoma brucei brucei strain 427 assessed as inhibition of parasitic growth at 40 uM after 48 hrs by resazurin dye-based assay relative to control; format: functional; details: strain 427, 48 h, read-out: GI
[4] = test system: Mycobacterium tuberculosis; assay: Antibacterial activity against Mycobacterium tuberculosis H37Rv assessed as inhibition of bacterial growth at 32 ug/ml after 5 days under normoxic condition by resazurin dye-based fluorescence assay relative to control; format: functional; details: 120 h, read-out: GI
[5] = Metabolic stability in human liver microsomes assessed as parent compound remaining at 3 uM after 2 hrs by LC-MS/MS analysis
[6] = Metabolic stability in CD-1 mouse liver microsomes assessed as parent compound remaining at 3 uM after 2 hrs by LC-MS/MS analysis
[7] = test system: Trypanosoma brucei brucei; assay: Antiparasitic activity against bloodstream form of Trypanosoma brucei brucei strain 427 after 48 hrs by resazurin dye-based assay; format: functional, organism-based; details: strain 427, 48 h
physchem [8] = details: PBS, pH 7.4
physchem [9] = details: water
Clostridioides difficile = assay: Antibacterial activity against Clostridium difficile 630 ATCC BAA-1382 by broth microdilution assay; format: functional; outline: as §1
[10] = Metabolic stability in CD-1 mouse plasma assessed as parent compound remaining at 3 uM after 2 hrs by LC-MS/MS analysis
[11] = Metabolic stability in human plasma assessed as parent compound remaining at 3 uM after 2 hrs by LC-MS/MS analysis

O=[N+]([O-])c1cn2ccnc(OCCc3ccc(OC(F)(F)F)cc3)c2n1 showed an MIC [1] of over 32 µg/mL, an MIC (Acinetobacter baumannii) of over 32 µg/mL and a CC50 (HepG2) of over 100 µM. For the same compound, the MIC (Escherichia coli) was over 32 µg/mL, the MIC (Pseudomonas aeruginosa) was over 32 µg/mL and the MIC [2] was over 32 µg/mL. The IC50 (Giardia intestinalis) was 5.2 µM, the IC50 (Giardia intestinalis; read-out: pIC50 (converted)) was 5.01 µM and the MIC (Candida albicans) was over 32 µg/mL. The MIC (Staphylococcus aureus) was over 32 µg/mL, the MIC (Cryptococcus neoformans) was over 32 µg/mL and the MIC (Klebsiella pneumoniae) was over 32 µg/mL. For the same compound, the IC50 (Entamoeba histolytica; read-out: IC50) was 7.8 µM and the CC50 (HEK293) was over 100 µM.
O=c1c2nc([N+](=O)[O-])cn2ccn1CCc1ccc(OC(F)(F)F)cc1 showed an IC50 [1] of 8 µM, an MIC (Acinetobacter baumannii) of over 32 µg/mL and a CC50 (HepG2) of over 100 µM. It also gave an inhibition of growth at 40 µM [3] of 44%, an MIC (Escherichia coli) of over 32 µg/mL and an MIC (Pseudomonas aeruginosa) of over 32 µg/mL. For the same compound, the MIC [2] was over 32 µg/mL, the IC50 (Giardia intestinalis) was 1.6 µM and the IC50 (Giardia intestinalis; read-out: pIC50 (converted)) was 1.58 µM. For the same compound, the MIC (Candida albicans) was over 32 µg/mL, the inhibition of growth at 32 µg/mL [4] was 70% and the MIC (Staphylococcus aureus) was over 32 µg/mL. The MIC (Cryptococcus neoformans) was over 32 µg/mL, the MIC (Klebsiella pneumoniae) was over 32 µg/mL and the CC50 (HEK293) was over 100 µM.
With O=[N+]([O-])c1cn2ccnc(OCc3ccccc3OC(F)(F)F)c2n1 the MIC [1] was over 32 µg/mL, the MIC (Acinetobacter baumannii) was over 32 µg/mL and the Stability [5] was 51%. The CC50 (HepG2) was over 100 µM, the Stability [6] was under 0.5% and the MIC (Escherichia coli) was over 32 µg/mL. The MIC (Pseudomonas aeruginosa) was over 32 µg/mL, the MIC [2] was over 32 µg/mL and the IC50 (Giardia intestinalis) was 12 µM. For the same compound, the IC50 (Giardia intestinalis; read-out: pIC50 (converted)) was 12.6 µM, the MIC (Candida albicans) was over 32 µg/mL and the IC50 ([7]; read-out: IC50) was over 40 µM. The IC50 ([7]; read-out: pIC50 (converted)) was over 39.8 µM, the MIC (Staphylococcus aureus) was over 32 µg/mL and the MIC (Cryptococcus neoformans) was over 32 µg/mL. The MIC (Klebsiella pneumoniae) was over 32 µg/mL and the CC50 (HEK293) was over 100 µM.
Work on O=c1[nH]c(-c2ccccc2)cn2cc([N+](=O)[O-])nc12 yielded an MIC [1] of over 32 µg/mL, an MIC [2] of over 32 µg/mL and an IC50 (Giardia intestinalis) of 10 µM. For the same compound, the IC50 (Giardia intestinalis; read-out: pIC50 (converted)) was 10 µM, the IC50 ([7]; read-out: IC50) was 0.22 µM and the IC50 ([7]; read-out: pIC50 (converted)) was 0.2 µM. It also gave a solubility kinetic at 24 h, 200 µM (physchem [8]) of 17 µM (≈ 4.36 µg/mL), a solubility kinetic at 24 h, 200 µM (physchem [9]) of 27 µM (≈ 6.92 µg/mL) and an IC50 (Entamoeba histolytica; read-out: IC50) of over 25 µM. The IC50 (Entamoeba histolytica; read-out: pIC50 (converted)) was over 25.1 µM.
With O=C(NCc1ccc(OC(F)(F)F)cc1)c1ncc([N+](=O)[O-])[nH]1 the MIC [1] was over 32 µg/mL, the MIC (Clostridioides difficile) was 4 to 16 µg/mL (≈ 12.1 to 48.5 µM) and the MIC [2] was over 32 µg/mL. It also gave an IC50 (Giardia intestinalis) of 0.2 to 0.5 µM, an inhibition of growth at 32 µg/mL [4] of 60 to 75% and an IC50 (Entamoeba histolytica; read-out: IC50) of 2.2 to 4.5 µM.
With CC(c1ccc(F)cc1)n1ccn2cc([N+](=O)[O-])nc2c1=O (centres undefined) the MIC [1] was 0.5 µg/mL (≈ 1.65 µM), the MIC (Acinetobacter baumannii) was over 32 µg/mL and the CC50 (HepG2) was over 100 µM. The inhibition of growth at 40 µM [3] was 94%, the MIC (Escherichia coli) was over 32 µg/mL and the MIC (Pseudomonas aeruginosa) was over 32 µg/mL. It also gave an MIC [2] of 4 to 6.3 µg/mL (≈ 13.2 to 20.8 µM), an IC50 (Giardia intestinalis) of 2.1 µM and an IC50 (Giardia intestinalis; read-out: pIC50 (converted)) of 2 µM. It also gave an MIC (Candida albicans) of over 32 µg/mL, an MIC (Staphylococcus aureus) of over 32 µg/mL and an MIC (Cryptococcus neoformans) of over 32 µg/mL. For the same compound, the MIC (Klebsiella pneumoniae) was over 32 µg/mL and the CC50 (HEK293) was over 100 µM.
For NC(=O)Cn1ccn2cc([N+](=O)[O-])nc2c1=O, the MIC [1] was over 32 µg/mL, the MIC (Acinetobacter baumannii) was over 32 µg/mL and the CC50 (HepG2) was over 100 µM. The MIC (Escherichia coli) was over 32 µg/mL, the MIC (Pseudomonas aeruginosa) was over 32 µg/mL and the MIC [2] was over 32 µg/mL. The IC50 (Giardia intestinalis) was over 50 µM, the IC50 (Giardia intestinalis; read-out: pIC50 (converted)) was over 50.1 µM and the MIC (Candida albicans) was over 32 µg/mL. It also gave an IC50 ([7]; read-out: IC50) of over 40 µM, an IC50 ([7]; read-out: pIC50 (converted)) of over 39.8 µM and an MIC (Staphylococcus aureus) of over 32 µg/mL. It also gave an MIC (Cryptococcus neoformans) of over 32 µg/mL, an MIC (Klebsiella pneumoniae) of over 32 µg/mL and a CC50 (HEK293) of over 100 µM.
In the case of Cc1nc(OCc2ccc(OC(F)(F)F)cc2)c2nc([N+](=O)[O-])cn2c1C, the MIC [1] is reported as over 32 µg/mL, the Stability [10] is reported as over 99% and the Stability [5] is reported as 44%. The Stability [6] was under 0.5%, the MIC [2] was over 32 µg/mL and the IC50 (Giardia intestinalis) was 8.6 µM. It also gave an IC50 (Giardia intestinalis; read-out: pIC50 (converted)) of 7.94 µM, an IC50 ([7]; read-out: IC50) of 10 µM and an IC50 ([7]; read-out: pIC50 (converted)) of 10 µM. For the same compound, the IC50 (Entamoeba histolytica; read-out: IC50) was 17 µM, the IC50 (Entamoeba histolytica; read-out: pIC50 (converted)) was 15.8 µM and the Stability [11] was over 99%.
Work on Cc1ccc(CCn2ccn3cc([N+](=O)[O-])nc3c2=O)cc1 yielded an IC50 [1] of 4 µM, an MIC (Acinetobacter baumannii) of over 32 µg/mL and a CC50 (HepG2) of over 100 µM. It also gave an MIC (Escherichia coli) of over 32 µg/mL, an MIC (Pseudomonas aeruginosa) of over 32 µg/mL and an MIC [2] of over 32 µg/mL. For the same compound, the IC50 (Giardia intestinalis) was 3.2 µM, the IC50 (Giardia intestinalis; read-out: pIC50 (converted)) was 3.16 µM and the MIC (Candida albicans) was over 32 µg/mL. The inhibition of growth at 32 µg/mL [4] was 78%, the IC50 ([7]; read-out: IC50) was over 40 µM and the IC50 ([7]; read-out: pIC50 (converted)) was over 39.8 µM. It also gave an MIC (Staphylococcus aureus) of over 32 µg/mL, an MIC (Cryptococcus neoformans) of over 32 µg/mL and an MIC (Klebsiella pneumoniae) of over 32 µg/mL. For the same compound, the CC50 (HEK293) was over 100 µM.
